According to ChEMBL document CHEMBL1140384, “Synthesis and structure-activity relationships of suramin-derived P2Y11 receptor antagonists with nanomolar potency” (J Med Chem, 2005):

Legend:
[1] = target: T1, P2Y purinoceptor 11 (Homo sapiens) (UniProt Q96G91); assay: Relative potency was measured against P2Y purinoceptor 11; type: functional
T1 sequence (whole entry): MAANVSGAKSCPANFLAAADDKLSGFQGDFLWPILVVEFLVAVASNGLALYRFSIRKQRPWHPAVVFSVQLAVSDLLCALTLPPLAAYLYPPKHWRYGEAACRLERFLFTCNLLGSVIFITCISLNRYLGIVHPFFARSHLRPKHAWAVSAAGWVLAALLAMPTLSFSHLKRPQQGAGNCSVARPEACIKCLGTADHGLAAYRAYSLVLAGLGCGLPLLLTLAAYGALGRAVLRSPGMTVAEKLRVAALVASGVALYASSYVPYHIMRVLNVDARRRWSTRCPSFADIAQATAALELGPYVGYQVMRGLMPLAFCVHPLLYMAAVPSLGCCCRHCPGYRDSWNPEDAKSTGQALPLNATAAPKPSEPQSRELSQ

P2Y purinoceptor 11 [2] = target: T2, P2Y purinoceptor 11 (Homo sapiens, UniProt Q96G91); assay: Inhibitory concentration against P2Y purinoceptor 11 expressed in 1321N1 astrocytoma cells; n=7; type: cell-based
T2 sequence (Q96G91 whole entry): T1 sequence (whole entry)
In short: (§1)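 Human P2Y11 stably expressed in 1321N1 astrocytoma cells (G418 selection), loaded with Oregon Green 488 BAPTA-1/AM (3 µM, 60 min, 25 °C) in Krebs-HEPES. Compound preincubated 30 min at 37 °C before injection of 1 µM ATPγS. Ca2+ fluorescence read at ex 485/em 520 nm for 30 s. IC50 from concentration-inhibition curves; independent experiments each run in triplicate.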

P2Y purinoceptor 2 = P2Y purinoceptor 2 (Homo sapiens, UniProt P41231); assay: Percent inhibition of agonist-induced calcium mobilization at P2Y purinoceptor 2 recombinantly expressed in human HEK293 cells at 100 uM dose; type: functional, cell-based; settings: in the assay text read “native in” for “recombinantly expressed in”
Sequence of P2Y purinoceptor 2 (P41231 whole entry): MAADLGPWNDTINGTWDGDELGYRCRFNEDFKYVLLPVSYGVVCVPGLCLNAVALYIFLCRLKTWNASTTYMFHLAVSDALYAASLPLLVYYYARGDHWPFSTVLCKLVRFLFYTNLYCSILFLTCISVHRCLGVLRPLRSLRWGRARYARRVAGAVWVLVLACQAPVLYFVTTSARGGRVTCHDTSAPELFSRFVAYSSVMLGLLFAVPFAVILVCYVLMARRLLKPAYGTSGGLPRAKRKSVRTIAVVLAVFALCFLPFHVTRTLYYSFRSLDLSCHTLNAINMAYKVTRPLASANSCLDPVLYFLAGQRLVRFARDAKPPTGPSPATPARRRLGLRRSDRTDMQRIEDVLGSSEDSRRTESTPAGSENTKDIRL
In short: (§2)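 Single 100 µM antagonist dose, preincubated 30 min at 37 °C, in a Ca2+ fluorescence assay (Oregon Green 488 BAPTA-1/AM). Agonists: 31.6 nM 2-MeSADP for native P2Y1 and 3.16 µM UTP for native P2Y2, both in HEK293 cells; 1 µM ATPγS for recombinant P2Y11 in 1321N1 cells. Response expressed as % of agonist control; mean ± SEM, n ≥ 3.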

P2Y purinoceptor 1 = P2Y purinoceptor 1 (Homo sapiens, UniProt P47900); assay: Percent inhibition of agonist-induced calcium mobilization at P2Y purinoceptor 1 recombinantly expressed in human HEK293 cells at 100 uM dose; type: functional, cell-based; settings: in the assay text read “native in” for “recombinantly expressed in”; in short: as §2
Sequence of P2Y purinoceptor 1 (P47900 whole entry): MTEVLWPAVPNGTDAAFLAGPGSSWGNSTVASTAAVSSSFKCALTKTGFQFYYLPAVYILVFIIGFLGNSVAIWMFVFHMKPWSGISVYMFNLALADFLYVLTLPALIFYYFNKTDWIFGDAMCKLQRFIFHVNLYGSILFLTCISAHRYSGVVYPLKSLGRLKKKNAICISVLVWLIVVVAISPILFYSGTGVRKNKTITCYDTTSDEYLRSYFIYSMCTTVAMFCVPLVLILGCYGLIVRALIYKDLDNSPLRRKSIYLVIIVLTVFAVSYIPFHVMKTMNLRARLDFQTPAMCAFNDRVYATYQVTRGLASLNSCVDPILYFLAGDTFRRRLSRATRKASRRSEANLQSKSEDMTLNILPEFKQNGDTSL

[3] = target: T1, P2Y purinoceptor 11 (Homo sapiens); assay: Percent inhibition of agonist-induced calcium mobilization at P2Y purinoceptor 11 recombinantly expressed in human 1321N1 astrocytoma cells at 100 uM dose
P2Y purinoceptor 11 [4] = target: T2, P2Y purinoceptor 11; assay: Inhibitory concentration against P2Y purinoceptor 11 expressed in 1321N1 astrocytoma cells; n=3; type: cell-based; in short: as §1
P2Y purinoceptor 11 [5] = target: T2, P2Y purinoceptor 11; assay: Inhibitory concentration against P2Y purinoceptor 11 expressed in 1321N1 astrocytoma cells; n=6; type: cell-based; in short: as §1
P2Y purinoceptor 11 [6] = target: T2, P2Y purinoceptor 11; assay: Inhibitory concentration against P2Y purinoceptor 11 expressed in 1321N1 astrocytoma cells; n=4; type: cell-based; in short: as §1

SMILES	Rel potency [1]	Ki (P2Y purinoceptor 11 [2]) [nM]	inhibition (P2Y purinoceptor 2) [%]	inhibition (P2Y purinoceptor 1) [%]	inhibition [3] [%]	Ki (P2Y purinoceptor 11 [4]) [nM]	Ki (P2Y purinoceptor 11 [5]) [nM]	Ki (P2Y purinoceptor 11 [6]) [nM]
O=C(Nc1cccc(C(=O)Nc2cc(C(=O)Nc3ccc(S(=O)(=O)O)c4cc(S(=O)(=O)O)cc(S(=O)(=O)O)c34)ccc2Cl)c1)Nc1cccc(C(=O)Nc2cc(C(=O)Nc3ccc(S(=O)(=O)O)c4cc(S(=O)(=O)O)cc(S(=O)(=O)O)c34)ccc2Cl)c1	42	107	55.2	40.6	93	–	–	–
O=C(Nc1cc(C(=O)Nc2ccc(S(=O)(=O)O)c3cc(S(=O)(=O)O)cc(S(=O)(=O)O)c23)ccc1-c1ccccc1)Nc1cc(C(=O)Nc2ccc(S(=O)(=O)O)c3cc(S(=O)(=O)O)cc(S(=O)(=O)O)c23)ccc1-c1ccccc1	–	–	0	34.2	35.9	–	–	–
O=C(Nc1cccc(C(=O)Nc2cc(C(=O)Nc3ccc(S(=O)(=O)O)c4cc(S(=O)(=O)O)cc(S(=O)(=O)O)c34)ccc2-c2ccccc2)c1)Nc1cccc(C(=O)Nc2cc(C(=O)Nc3ccc(S(=O)(=O)O)c4cc(S(=O)(=O)O)cc(S(=O)(=O)O)c34)ccc2-c2ccccc2)c1	15	–	73.2	75.1	79.9	302	–	–
COc1ccc(C(=O)Nc2ccc(S(=O)(=O)O)c3cc(S(=O)(=O)O)cc(S(=O)(=O)O)c23)cc1NC(=O)c1cccc(NC(=O)Nc2cccc(C(=O)Nc3cc(C(=O)Nc4ccc(S(=O)(=O)O)c5cc(S(=O)(=O)O)cc(S(=O)(=O)O)c45)ccc3OC)c2)c1	59	75.9	44.9	23.2	92.2	–	–	–
Cc1ccc(C(=O)Nc2ccc(S(=O)(=O)O)c3cc(S(=O)(=O)O)cc(S(=O)(=O)O)c23)cc1NC(=O)c1cccc(NC(=O)Nc2cccc(C(=O)Nc3cc(C(=O)Nc4ccc(S(=O)(=O)O)c5cc(S(=O)(=O)O)cc(S(=O)(=O)O)c45)ccc3C)c2)c1 [SURAMIN]	15	–	50.5	54.5	93.7	–	302	–
CCc1ccc(C(=O)Nc2ccc(S(=O)(=O)O)c3cc(S(=O)(=O)O)cc(S(=O)(=O)O)c23)cc1NC(=O)c1cccc(NC(=O)Nc2cccc(C(=O)Nc3cc(C(=O)Nc4ccc(S(=O)(=O)O)c5cc(S(=O)(=O)O)cc(S(=O)(=O)O)c45)ccc3CC)c2)c1	4.5	–	48.8	48.7	84.9	1000	–	–
CC(C)c1ccc(C(=O)Nc2ccc(S(=O)(=O)O)c3cc(S(=O)(=O)O)cc(S(=O)(=O)O)c23)cc1NC(=O)c1cccc(NC(=O)Nc2cccc(C(=O)Nc3cc(C(=O)Nc4ccc(S(=O)(=O)O)c5cc(S(=O)(=O)O)cc(S(=O)(=O)O)c45)ccc3C(C)C)c2)c1	10	–	31.1	45	83.1	447	–	–

Continued, values first:

Rel potency [1]	Ki (P2Y purinoceptor 11 [2]) [nM]	inhibition (P2Y purinoceptor 2) [%]	inhibition (P2Y purinoceptor 1) [%]	inhibition [3] [%]	Ki (P2Y purinoceptor 11 [4]) [nM]	Ki (P2Y purinoceptor 11 [5]) [nM]	Ki (P2Y purinoceptor 11 [6]) [nM]	SMILES
–	–	20.8	38.4	39.9	–	–	–	CCc1ccc(C(=O)Nc2ccc(S(=O)(=O)O)c3cc(S(=O)(=O)O)cc(S(=O)(=O)O)c23)cc1NC(=O)Nc1cc(C(=O)Nc2ccc(S(=O)(=O)O)c3cc(S(=O)(=O)O)cc(S(=O)(=O)O)c23)ccc1CC
–	–	14.2	28.7	23.2	–	–	–	CC(C)c1ccc(C(=O)Nc2ccc(S(=O)(=O)O)c3cc(S(=O)(=O)O)cc(S(=O)(=O)O)c23)cc1NC(=O)Nc1cc(C(=O)Nc2ccc(S(=O)(=O)O)c3cc(S(=O)(=O)O)cc(S(=O)(=O)O)c23)ccc1C(C)C
–	–	24	19.7	54.2	–	–	–	O=C(Nc1cccc(C(=O)Nc2ccc(S(=O)(=O)O)c3cc(S(=O)(=O)O)cc(S(=O)(=O)O)c23)c1)Nc1cccc(C(=O)Nc2ccc(S(=O)(=O)O)c3cc(S(=O)(=O)O)cc(S(=O)(=O)O)c23)c1
0.6	–	28.4	0	86.6	7590	–	–	Cc1ccc(C(=O)Nc2ccc(S(=O)(=O)O)c3cc(S(=O)(=O)O)cc(S(=O)(=O)O)c23)cc1NC(=O)Nc1cc(C(=O)Nc2ccc(S(=O)(=O)O)c3cc(S(=O)(=O)O)cc(S(=O)(=O)O)c23)ccc1C
1.9	–	44.3	47.5	71.6	–	–	2400	COCc1ccc(C(=O)Nc2ccc(S(=O)(=O)O)c3cc(S(=O)(=O)O)cc(S(=O)(=O)O)c23)cc1NC(=O)c1cccc(NC(=O)Nc2cccc(C(=O)Nc3cc(C(=O)Nc4ccc(S(=O)(=O)O)c5cc(S(=O)(=O)O)cc(S(=O)(=O)O)c45)ccc3COC)c2)c1
–	–	13	31.7	23.8	–	–	–	COCc1ccc(C(=O)Nc2ccc(S(=O)(=O)O)c3cc(S(=O)(=O)O)cc(S(=O)(=O)O)c23)cc1NC(=O)Nc1cc(C(=O)Nc2ccc(S(=O)(=O)O)c3cc(S(=O)(=O)O)cc(S(=O)(=O)O)c23)ccc1COC
–	–	53.6	40	11.2	–	–	–	COc1ccc(C(=O)Nc2ccc(S(=O)(=O)O)c3cc(S(=O)(=O)O)cc(S(=O)(=O)O)c23)cc1NC(=O)Nc1cc(C(=O)Nc2ccc(S(=O)(=O)O)c3cc(S(=O)(=O)O)cc(S(=O)(=O)O)c23)ccc1OC
–	–	0	57.8	59	–	–	–	O=C(Nc1cc(C(=O)Nc2ccc(S(=O)(=O)O)c3cc(S(=O)(=O)O)cc(S(=O)(=O)O)c23)ccc1Cl)Nc1cc(C(=O)Nc2ccc(S(=O)(=O)O)c3cc(S(=O)(=O)O)cc(S(=O)(=O)O)c23)ccc1Cl
–	–	0	60	64.7	–	–	–	O=C(Nc1cc(C(=O)Nc2ccc(S(=O)(=O)O)c3cc(S(=O)(=O)O)cc(S(=O)(=O)O)c23)ccc1F)Nc1cc(C(=O)Nc2ccc(S(=O)(=O)O)c3cc(S(=O)(=O)O)cc(S(=O)(=O)O)c23)ccc1F
